Series [1] can be described thus: In vitro microsomal stability. It counts as in vitro ADME. To be noted: human liver microsomes, 1 μM, Table 3. The method, boiled down: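 Compound (1 μM) with pooled human liver microsomes (0.4 mg mL−1) in 100 mM potassium phosphate, pH 7.4, with 3.3 mM MgCl2 and 1.3 mM β-NADPH. Organic solvent was ≤1%, at 37 °C. Time-point samples were quenched with ice-cold acetonitrile containing internal standard, centrifuged, and the supernatants analysed by LC-MS/MS. Results are intrinsic clearance.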
For orientation: Microsomes from liver hold many membrane-bound enzymes, among them those of drug oxidation.

The test system of series [2] is HBV DNA in HBV-expressed HepG2.2.15 cells. The series can be described thus: In vitro anti-HBV activity in HepG2.2.15 cell line. Type of series: cell-based. To be noted: Hepatitis B virus, HepG2.2.15, 144 h, read-out: % HBV DNA remaining. The method, boiled down:
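HepG2.2.15 cells were seeded at 5 × 10^5 per well in high-glucose DMEM with 10% heat-inactivated FBS, 300 mg L−1 G418, 1% non-essential amino acids and antibiotic–antimycotic, then held overnight at 37 °C, 5% CO2. Compound or 0.5% DMSO was given for 3 days, then renewed for 3 more days. Intracellular HBV DNA was measured by qPCR as % remaining versus vehicle; EC50 came from a 4-parameter nonlinear fit.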

In series [3] the target is T1, CYP2A6 (Homo sapiens, UniProt P11509).
T1 sequence (P11509 1-494): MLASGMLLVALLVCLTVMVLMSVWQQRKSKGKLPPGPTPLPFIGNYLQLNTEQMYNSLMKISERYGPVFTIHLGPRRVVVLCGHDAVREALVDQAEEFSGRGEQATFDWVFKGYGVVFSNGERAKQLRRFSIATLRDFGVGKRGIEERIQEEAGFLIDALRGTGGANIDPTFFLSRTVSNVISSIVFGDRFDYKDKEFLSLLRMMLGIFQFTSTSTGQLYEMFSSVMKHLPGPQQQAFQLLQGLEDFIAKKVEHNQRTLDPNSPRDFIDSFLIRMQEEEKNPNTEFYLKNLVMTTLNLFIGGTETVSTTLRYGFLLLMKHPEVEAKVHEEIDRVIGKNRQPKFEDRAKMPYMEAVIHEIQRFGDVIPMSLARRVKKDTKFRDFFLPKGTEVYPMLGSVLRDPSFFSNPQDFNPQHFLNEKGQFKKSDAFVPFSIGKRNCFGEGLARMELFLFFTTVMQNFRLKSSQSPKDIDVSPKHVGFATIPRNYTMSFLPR
The series can be described thus: CYP450 inhibition in human liver microsomes. Type of series: in vitro ADME. The settings on record: pooled human liver microsomes, pH 7.4, probe coumarin (1.5 μM). An outline of the steps:
(§1)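 Test compound at 10 μM with pooled human liver microsomes (0.2 mg mL−1) and a cocktail of 10 CYP probe substrates. Buffer was 100 mM potassium phosphate, pH 7.4, with 3.3 mM MgCl2, at 37 °C. β-NADPH (1.3 mM) started the reaction. After 10 min, ice-cold 3% formic acid in 5% acetonitrile stopped it. Centrifuged samples went to LC-MS/MS; each metabolite's formation is given as % inhibition versus control.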

The target in series [4] is T2, CYP2C8 (Homo sapiens, UniProt P10632).
T2 sequence (P10632 1-490): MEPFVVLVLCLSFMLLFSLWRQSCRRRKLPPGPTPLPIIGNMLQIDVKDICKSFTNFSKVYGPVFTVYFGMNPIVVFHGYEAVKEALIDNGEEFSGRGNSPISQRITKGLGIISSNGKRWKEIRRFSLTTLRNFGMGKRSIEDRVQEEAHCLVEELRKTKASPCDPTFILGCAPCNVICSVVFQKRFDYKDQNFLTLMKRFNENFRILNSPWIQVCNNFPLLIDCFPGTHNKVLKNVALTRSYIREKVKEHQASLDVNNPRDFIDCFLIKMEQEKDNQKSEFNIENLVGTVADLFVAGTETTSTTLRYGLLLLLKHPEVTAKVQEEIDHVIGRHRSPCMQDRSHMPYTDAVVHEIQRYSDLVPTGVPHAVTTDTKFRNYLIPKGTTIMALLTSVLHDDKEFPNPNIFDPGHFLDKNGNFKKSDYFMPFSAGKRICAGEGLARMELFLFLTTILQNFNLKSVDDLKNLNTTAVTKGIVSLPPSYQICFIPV
The series can be described thus: CYP450 inhibition in human liver microsomes. It counts as in vitro ADME. The settings on record: pooled human liver microsomes, pH 7.4, probe amodiaquine (1 μM). The method, boiled down: as §1

The target of series [5] is CYP2D6 (Homo sapiens, UniProt P10635). The series is described as follows: CYP450 inhibition in human liver microsomes. It counts as in vitro ADME. To be noted: pooled human liver microsomes, pH 7.4, probe dextromethorphan (2.5 μM). The method, boiled down: as §1
Chain of CYP2D6 (P10635 whole entry): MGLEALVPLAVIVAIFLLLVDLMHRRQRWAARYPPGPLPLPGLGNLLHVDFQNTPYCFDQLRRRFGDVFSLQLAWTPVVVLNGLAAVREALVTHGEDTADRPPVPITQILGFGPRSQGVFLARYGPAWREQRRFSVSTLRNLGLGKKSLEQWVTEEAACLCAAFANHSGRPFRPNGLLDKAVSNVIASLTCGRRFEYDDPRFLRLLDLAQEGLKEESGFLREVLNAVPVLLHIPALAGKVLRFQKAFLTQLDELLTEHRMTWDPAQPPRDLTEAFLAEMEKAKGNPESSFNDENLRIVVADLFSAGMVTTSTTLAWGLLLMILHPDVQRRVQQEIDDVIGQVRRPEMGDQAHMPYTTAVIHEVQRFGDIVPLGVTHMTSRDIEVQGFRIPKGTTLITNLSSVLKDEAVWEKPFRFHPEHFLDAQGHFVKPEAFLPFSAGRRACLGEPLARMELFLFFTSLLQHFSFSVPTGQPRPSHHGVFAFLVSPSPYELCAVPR

In series [1], `O=C(Nc1cc(F)c(F)c(F)c1)[C@H]1CCN(C(=O)c2cc3cnccc3[nH]2)C1` [CU04, (S)-1-(1H-Pyrrolo[3,2-c]pyridine-2-carbonyl)-N-(3,4,5-trifluorophenyl)pyrrolidine-3-carboxamide] yielded a CLint of 1.1 μL per min per mg protein. The activity at 1 µM in series [2] was 67%. In addition, the inhibition – broadly, how much of the control response was suppressed – at 10 min, 10 µM in series [3] was 57%; in series [4] it was 55%; in series [5] it was 82%.

(Values after paper PMC10556424 (RSC Advances, 2023).)
